Screening results from PubChem BioAssay.
Shown are actives, neighbours in structure and some others; about 1.7% of the full set was active somewhere.
Scp-1 inhibitor = blocks human Scp-1 phosphatase activity; Q9GZU7; 0.88% of 340,000 active; Recombinant Scp1, phosphopeptide, malachite green phosphate absorbance; inhibition, % at 20 µM;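 active = inhibition above about 50% at 20 µM, limit read from the data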
Target sequence (Q9GZU7 76-261 limits assumed): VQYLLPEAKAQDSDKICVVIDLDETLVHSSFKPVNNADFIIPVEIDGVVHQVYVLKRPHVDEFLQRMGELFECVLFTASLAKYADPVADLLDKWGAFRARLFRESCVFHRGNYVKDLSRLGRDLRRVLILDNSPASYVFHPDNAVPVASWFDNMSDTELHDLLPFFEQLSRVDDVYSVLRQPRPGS
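Times: enzyme reaction 45 min at room temperature, colour 5 min, stabilisation 30 min. Material: SCP-1 catalytic fragment, aa 76-261. Medium: Acidic Tris acetate buffer with magnesium and detergent. Signal: colorimetric free-phosphate detection, absorbance 630 nm. Read-out basis: % inhibition of SCP-1 phosphate liberation. Reagent: Phosphorylated 17-residue peptide substrate.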
DNMT1 block = DNMT1 (human) enzyme inhibition. DNMT1 molecular beacon, Hinp1I cleavage, fluorescence. 0.83% of 360,000 active. AID 588458. P26358. inhibition (reported as % activation of signal), % at 10 µM; in the data active = inhibition above about 50%
STEP inh = STEP (human) phosphatase inhibition; 0.25% of 360,000 active; P54829; inhibition, % at 20 µM; recombinant STEP, OMFP fluorogenic substrate, fluorescence; AID 588621;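 active = inhibition at 20 µM, scaled per plate between control wells, above about 37%, limit read from the data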
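System: STEP phosphatase, cell-free reaction; Buffer or medium: Bis-Tris pH 6.0 buffer with DTT, detergent; Incubation: 20 min at room temperature, dark; Measured by: fluorescence, 480/540 nm.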
LMPTP inh = LMPTP (human) inhibition; P24666; recombinant LMPTP-A, OMFP fluorogenic substrate, fluorescence intensity; inhibition, % at 20 µM; 0.22% of 360,000 active; AID 651560;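 active = compounds that cut the enzyme signal by at least half of the control window in the single-dose screen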
Target sequence (P24666 whole entry, looked up): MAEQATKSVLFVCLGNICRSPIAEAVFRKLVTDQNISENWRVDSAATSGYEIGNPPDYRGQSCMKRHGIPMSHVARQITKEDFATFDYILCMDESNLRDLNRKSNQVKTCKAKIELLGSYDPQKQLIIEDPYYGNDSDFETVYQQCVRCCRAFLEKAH
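Assay system: LMPTP-A, protein tyrosine phosphatase of low molecular weight / Medium: pH 6.0 Bis-Tris buffer with DTT and Triton X-100 / Schedule: 50 min enzyme reaction at room temperature, protected from light / Measured by: endpoint fluorescence intensity from OMFP dephosphorylation / Read-out basis: % inhibition relative to no-enzyme and uninhibited control wells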
SUMO1-SIM PPI = SUMO1-SIM interaction modulation. P63165. SUMO1 binding to a labelled peptide, TR-FRET, 1 h. inhibition, % at 20 µM. 0.33% of 360,000 active. AID 602429; in the data active = inhibition above about 37%
Target sequence (P63165 whole entry, looked up): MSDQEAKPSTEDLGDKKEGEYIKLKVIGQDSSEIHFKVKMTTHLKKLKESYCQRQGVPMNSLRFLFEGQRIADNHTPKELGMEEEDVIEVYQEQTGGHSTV
Scp-1 conf = Scp-1 (human) inhibition, single-dose confirmed. recombinant SCP-1 catalytic domain, phosphate release, malachite green absorbance. 61% of 2,500 active. AID 540281. inhibition, % at 20 µM. shares compounds with Scp-1 inhibitor
Scp-1 MG ctr = interferes with malachite green readout, flagging false Scp-1 hits; shares compounds with Scp-1 inhibitor; Colorimetric interference counterscreen, malachite green absorbance 630 nm; apparent inhibition (interference), % at 20 µM; 2,500 tested, under 10 active; AID 540313;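 note: compounds added after enzyme reaction finished so only phosphate colour detection is probed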
Scp-1 Tm shift = Scp-1 (human) binding by thermal shift; shares compounds with Scp-1 inhibitor; Recombinant SCP1, Sypro Orange thermal shift Tm; thermal shift relative to vanadate control, % at 40 µM; 25% of 1,500 active; AID 540329;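 active = substances whose mean melting-temperature shift, as a percentage of the reference inhibitor's shift, reaches about 5.3%, limit read from the data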
Beacon interf DR = beacon fluorescence artifact, dose response counter-screen; 200 tested, under 10 active; shares compounds with DNMT1 block; molecular beacon fluorescence, spectral interference counter-screen; AID 602382; IC50, µM; call rule not given here
DNMT1 inh conf = DNMT1 inhibition confirmation, single concentration | shares compounds with DNMT1 block | DNMT1 molecular beacon HinP1I cleavage, fluorescence | inhibition, % at 10 µM | 8% of 2,300 active | AID 602385;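 active = average inhibition of at least 30% in the single-concentration confirmation test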
DNMT1 interf = shows spectral interference in the DNMT1 beacon assay | shares compounds with DNMT1 block | DNMT1 molecular beacon spectral interference counterscreen, fluorescence 485/520 | activation (fluorescence interference), % at 10 µM | 1% of 2,300 active | AID 602387;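 active = activation of at least 30% at 10 µM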;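 note: DNMT1 catalytic domain with a HinP1I cleavage step and a FAM/dabcyl DNA beacon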
Each line names hits and unclear results; the compound was inactive in the other large screens (follow-up assays come after a bar, where shown).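 Rule for the calls, unless noted: active = inhibition of at least 30% at 20 µM; inactive = the rest.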

CC(=O)Nc1ccc(S(=O)(=O)Nc2cccc(-n3cnnn3)c2)cc1	none
O=[N+]([O-])c1ccc(O)c(/C=N/Nc2ccccn2)c1	none
Cc1ccc2nc(NC(=O)c3ccc(-c4nc5ccccc5s4)s3)sc2c1	Scp-1 inhibitor 97.5, DNMT1 block 78.2, SUMO1-SIM PPI 44.3 | Scp-1 conf 82.5 | Scp-1 MG ctr inactive | Scp-1 Tm shift inactive | DNMT1 inh conf inactive | DNMT1 interf inactive
Cc1ccc(F)cc1C(=O)N1CCCC(c2cc(C(=O)NCc3ccc(F)cc3)no2)C1 (centres undefined)	none (no result: Scp-1 inhibitor)
c1coc(-c2cnc3ccccc3n2)c1	none (no result: Scp-1 inhibitor)
O=C(C=C1SCCS1)/C=C/c1ccco1	Scp-1 inhibitor 76, DNMT1 block 88 | Scp-1 conf 52 | Scp-1 MG ctr inactive | Scp-1 Tm shift inactive | DNMT1 inh conf inactive | DNMT1 interf inactive
Cn1c(NCCCO)nc2c1c(=O)n(Cc1ccccc1F)c(=O)n2C	none
CCCC(=O)N1CCC1(C)C(=O)NS(=O)(=O)c1cc(C)ccc1F (centres undefined)	none (no result: Scp-1 inhibitor)
CN1CCN(C(=S)C(=O)NCc2ccccc2)CC1	none
CCCCOCCCNC(=O)C[C@@H]1C[C@@]2(C(=O)OC)CC(C)(C)CC=C2N(Cc2cccc3ccccc23)C1=O	none (no result: Scp-1 inhibitor, DNMT1 block, STEP inh)
Cc1ccccc1Nc1nnc(SCC(=O)NCC2CCCO2)s1 (centres undefined)	none
CN(C)/C=C1\C(=O)Nc2ccccc21	none
COc1ccc(CNC(=O)CN2C(=O)NC3(CCCCCC3)C2=O)cc1OC	none
CC(Sc1nc2cc([N+](=O)[O-])ccc2n1-c1ccc(F)cc1)C(=O)NCc1ccc2c(c1)OCO2 (centres undefined)	none
O=C(NCc1ccco1)C1Cc2ccccc2CN1S(=O)(=O)c1ccccc1F (centres undefined)	Scp-1 inhibitor 70.0, DNMT1 block 71.0 | Scp-1 conf 77.3 | Scp-1 MG ctr inactive | Scp-1 Tm shift 7.5 | DNMT1 inh conf inactive | DNMT1 interf inactive
O=C(NN=Cc1ccc(O)c(O)c1)c1ccccc1	none (no result: Scp-1 inhibitor)
CCOC(=O)C1=C(O)/C(=C\c2ccc(CNC(=O)C(=O)Nc3ccccc3)o2)N=C1C	Scp-1 inhibitor 97.0, DNMT1 block 101.3 | Scp-1 conf 61.7 | Scp-1 MG ctr inactive | Scp-1 Tm shift 6.2 | DNMT1 inh conf inactive | DNMT1 interf inactive
CCN(CC)c1ccc2cc(C(C)=O)c(=O)oc2c1	none
Cc1ccc2c(CC(=O)OCc3cc(=O)n4c(n3)sc3ccccc34)coc2c1	Scp-1 inhibitor 66, DNMT1 block 105 | Scp-1 conf 68 | Scp-1 MG ctr inactive | Scp-1 Tm shift inactive | DNMT1 inh conf inactive | DNMT1 interf inactive
C=C(C)C(=O)Nc1cccc(C2=NOC3(C2)C[C@@H](C(N)=O)N(C(=O)C2(C)CC2)C3)c1 (some centres undefined)	Scp-1 inhibitor 74.9, DNMT1 block 105.8, SUMO1-SIM PPI 91.0 | Scp-1 conf 59.6 | Scp-1 MG ctr inactive | Scp-1 Tm shift inactive | Beacon interf DR inactive | DNMT1 inh conf 102.7 | DNMT1 interf inactive
Cn1c(=O)c2cc(S(=O)(=O)NC(C(=O)Nc3cccnc3)c3ccccc3)ccc2n(C)c1=O (centres undefined)	none
C=C(C)C(=O)Nc1cccc(C2=NOC3(C2)C[C@@H](C(N)=O)N(C(=O)C(=C)C)C3)c1 (some centres undefined)	Scp-1 inhibitor 70.4, DNMT1 block 103.2, SUMO1-SIM PPI 63.3 | Scp-1 conf 62.0 | Scp-1 MG ctr inactive | Scp-1 Tm shift inactive | Beacon interf DR inactive | DNMT1 inh conf 59.6 | DNMT1 interf inactive
COC(=O)c1c(NC(=O)COC(=O)c2ccc(NC(=O)CC#N)cc2)sc2c1CCCCC2	Scp-1 inhibitor 75.7, DNMT1 block 103.5, LMPTP inh 74.1, SUMO1-SIM PPI 70.8 | Scp-1 conf 71.2 | Scp-1 MG ctr inactive | Scp-1 Tm shift 13.9 | Beacon interf DR inactive | DNMT1 inh conf inactive | DNMT1 interf inactive
COc1ccc(C2c3c(oc4ccccc4c3=O)C(=O)N2CCN2CCOCC2)cc1OC (centres undefined)	none
CN(C)CCCN(C(=O)/C=C/c1cccs1)c1nc2ccc(F)cc2s1	none
O=C(Nc1ccccc1C(F)(F)F)NC1(C(=O)N2CCOCC2)CCCCC1	Scp-1 inhibitor 75, DNMT1 block 95, LMPTP inh 61, SUMO1-SIM PPI 42 | Scp-1 conf 55 | Scp-1 MG ctr inactive | Scp-1 Tm shift 12 | DNMT1 inh conf inactive | DNMT1 interf inactive
COc1ccccc1N(CC(=O)NCc1ccco1)S(=O)(=O)c1ccc(C)cc1	Scp-1 inhibitor 87, DNMT1 block 93, STEP inh 61 | Scp-1 conf 73 | Scp-1 MG ctr inactive | Scp-1 Tm shift inactive | DNMT1 inh conf inactive | DNMT1 interf inactive
C/C(N)=C(/C#N)C(=O)COC(=O)CNC(=O)c1ccc(Cl)cc1Cl	none
O=C(OCc1cc(=O)n2c(n1)sc1ccccc12)c1ccc(O)cc1O	Scp-1 inhibitor 78.1, DNMT1 block 69.8 | Scp-1 conf 60.1 | Scp-1 MG ctr inactive | Scp-1 Tm shift inactive | DNMT1 inh conf inactive | DNMT1 interf inactive
Cc1cc(C(=O)N/N=C/c2cc(Br)cc(Br)c2OC(=O)c2cccc(F)c2)n[nH]1	Scp-1 inhibitor 87, LMPTP inh 65
Cc1ccc(S(=O)(=O)N2CCC(C(=O)OCC(=O)N(C)CC(=O)Nc3ccc(F)cc3)CC2)cc1C	none
O=c1[nH]c2ccccc2c2nc3ccccn3c12	none
Cc1cc2oc(=O)cc(-c3cc4ccccc4o3)c2cc1O	Scp-1 inhibitor 90.6, DNMT1 block 81.1, LMPTP inh 66.2 | Scp-1 conf 79.2 | Scp-1 MG ctr inactive | Scp-1 Tm shift inactive | DNMT1 inh conf inactive | DNMT1 interf inactive
CCc1ccc(Nc2nnc(SCC(=O)NC(=O)CN3CCCC3=O)s2)cc1	Scp-1 inhibitor 65, DNMT1 block 64 | Scp-1 conf 48 | Scp-1 MG ctr inactive | Scp-1 Tm shift inactive | DNMT1 inh conf inactive | DNMT1 interf inactive
COc1ccc(-c2nnc(NC(=O)c3cccs3)s2)c(OC)c1	Scp-1 inhibitor 96.3, DNMT1 block 80.1 | Scp-1 conf 67.3 | Scp-1 MG ctr inactive | Scp-1 Tm shift inactive | DNMT1 inh conf inactive | DNMT1 interf inactive
C=C(C)C(=O)Nc1cccc(C2=NOC3(C2)C[C@@H](C(N)=O)N(C(=O)c2cc([N+](=O)[O-])cc([N+](=O)[O-])c2C)C3)c1 (some centres undefined)	Scp-1 inhibitor 69.7, DNMT1 block 95.9, SUMO1-SIM PPI 46.0 | Scp-1 conf 64.2 | Scp-1 MG ctr inactive | Scp-1 Tm shift inactive | DNMT1 inh conf inactive | DNMT1 interf inactive
